{"source": "paper PMC6510378", "about": "(Clinical and Translational Science, 2019)", "key": {"[1]": {"settings": "mice, available in vivo pharmacology data; cited from earlier work"}, "11β‐HSD2 [2]": {"molecular_target": "T1, 11β‐HSD2 (Homo sapiens, UniProt P80365)", "T1 sequence (P80365 1-405)": "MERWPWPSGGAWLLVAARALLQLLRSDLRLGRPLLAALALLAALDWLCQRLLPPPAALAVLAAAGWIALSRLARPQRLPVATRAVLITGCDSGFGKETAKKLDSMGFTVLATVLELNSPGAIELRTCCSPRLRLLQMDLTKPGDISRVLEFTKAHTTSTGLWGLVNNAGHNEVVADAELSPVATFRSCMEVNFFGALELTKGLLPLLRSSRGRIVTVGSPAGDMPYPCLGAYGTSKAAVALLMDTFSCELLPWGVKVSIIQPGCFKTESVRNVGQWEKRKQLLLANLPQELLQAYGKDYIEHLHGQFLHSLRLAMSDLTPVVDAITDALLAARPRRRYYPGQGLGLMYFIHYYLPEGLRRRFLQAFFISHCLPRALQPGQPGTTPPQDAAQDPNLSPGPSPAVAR", "assay": "Urine 11β-HSD2 activity", "type": "in vivo", "settings": "up to 50 mg q.d. for 14 days", "procedure,_shortened": "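Renal 11β-HSD2 activity was taken as the urinary cortisol/cortisone ratio. Subjects were healthy young Japanese, young non-Japanese and elderly non-Japanese adults on oral placebo or drug (10, 20 or 50 mg), single dose day 1 then once daily on days 5–18. The ratio was assessed on days 1 and 18.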"}, "[3]": {"test_system": "models of neuropathic and dysfunctional pain", "settings": "rats; cited from earlier work"}, "[4]": {"assay": "Safety and tolerability, MAD study", "type": "in vivo, human", "settings": "for Any TEAE / Drug-related TEAE / Number of TEAEs / Number of drug-related TEAEs / TEAE: Constipation / TEAE: Gastrointestinal disorders / TEAE: General disorders and administration site conditions / TEAE: Headache / TEAE: Medical device site reaction / TEAE: Nervous system disorders / TEAE: Skin and subcutaneous tissue disorders: MAD study", "procedure,_shortened": "(§1)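 Safety was assessed from treatment-emergent adverse events: nature, frequency, severity, onset/offset and relatedness to study drug, coded by MedDRA system organ class. Also assessed were haematology, serum chemistry, urinalysis, physical examination with vital signs, and ECGs. CNS scales used were Bond and Lader VAS, ARCI-49 and Profile of Mood States. Data were summarized descriptively.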"}, "[5]": {"assay": "Safety and tolerability, SAD study", "type": "in vivo, human", "procedure,_shortened": "as §1"}, "11β‐HSD2 [6]": {"test_system": "11β‐HSD2", "settings": "at concentrations < 3,000 nM; ref Internal study reports 3662‐PH‐0001 and 3662‐PH‐0001‐0004; cited from earlier work"}, "[7]": {"test_system": "hypothalamic‐pituitary‐adrenal (HPA) axis", "assay": "HPA axis endocrine markers", "type": "in vivo, human", "procedure,_shortened": "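Healthy young non-Japanese adults, open-label low-dose part. 0.7 or 2 mg was given as a single oral dose on day 1, then after a 6-day washout once daily. 0.4 mg was given once daily on days 1–14. 0.2 mg followed a 3 mg loading dose on day 1, days 2–14. Baseline urine endocrine markers were taken day –1. Urine cortisol came from first morning void. ACTH and DHEA-s were plasma. Follow-up sampling ran days 16–21 and day 28.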"}}, "data": [{"smiles": "Cn1c(-c2ccc(C(N)=O)cc2F)nnc1C(C)(C)Oc1c(F)cc(Cl)cc1F", "note": "[ASP3662]", "values": [{"measurement": "minimal pharmacological active oral dose", "setting": "[1]", "value": 0.03, "unit": "mg/kg"}, {"measurement": "change in urinary cortisol to cortisone ratio relative to PBO", "setting": "11β‐HSD2 [2]", "value": "no noteworthy changes"}, {"measurement": "analgesic effects", "setting": "[3]", "value": "significant analgesic effects"}, {"measurement": "subjects with TEAE headache", "setting": "[4]; MAD part 2, 0.2 mg", "value": 2, "unit": "n"}, {"measurement": "subjects with TEAE headache", "setting": "[4]; MAD part 2, 0.4 mg", "value": 1, "unit": "n"}, {"measurement": "subjects with TEAE headache", "setting": "[4]; MAD part 2, 0.7 mg", "value": 1, "unit": "n"}, {"measurement": "subjects with TEAE headache", "setting": "[4]; MAD part 2, 2 mg", "value": 1, "unit": "n"}, {"measurement": "Any TEAE", "setting": "[4]; 10 mg, n=8", "value": "3 (37.5) n (%)"}, {"measurement": "Drug-related TEAE", "setting": "[4]; 10 mg, n=8", "value": "2 (25.0) n (%)"}, {"measurement": "Number of TEAEs", "setting": "[4]; 10 mg, n=8", "value": 3}, {"measurement": "Number of drug-related TEAEs", "setting": "[4]; 10 mg, n=8", "value": 2}, {"measurement": "TEAE: Constipation", "setting": "[4]; 10 mg, n=8", "value": "0 n (%)"}, {"measurement": "TEAE: Gastrointestinal disorders", "setting": "[4]; 10 mg, n=8", "value": "0 n (%)"}, {"measurement": "TEAE: General disorders and administration site conditions", "setting": "[4]; 10 mg, n=8", "value": "0 n (%)"}, {"measurement": "TEAE: Headache", "setting": "[4]; 10 mg, n=8", "value": "0 n (%)"}, {"measurement": "TEAE: Medical device site reaction", "setting": "[4]; 10 mg, n=8", "value": "0 n (%)"}, {"measurement": "TEAE: Nervous system disorders", "setting": "[4]; 10 mg, n=8", "value": "0 n (%)"}, {"measurement": "TEAE: Skin and subcutaneous tissue disorders", "setting": "[4]; 10 mg, n=8", "value": "1 (12.5) n (%)"}, {"measurement": "Any TEAE", "setting": "[4]; 20 mg, n=25", "value": "14 (56.0) n (%)"}, {"measurement": "Drug-related TEAE", "setting": "[4]; 20 mg, n=25", "value": "9 (36.0) n (%)"}, {"measurement": "Number of TEAEs", "setting": "[4]; 20 mg, n=25", "value": 21}, {"measurement": "Number of drug-related TEAEs", "setting": "[4]; 20 mg, n=25", "value": 12}, {"measurement": "TEAE: Constipation", "setting": "[4]; 20 mg, n=25", "value": "1 (4.0) n (%)"}, {"measurement": "TEAE: Gastrointestinal disorders", "setting": "[4]; 20 mg, n=25", "value": "1 (4.0) n (%)"}, {"measurement": "TEAE: General disorders and administration site conditions", "setting": "[4]; 20 mg, n=25", "value": "3 (12.0) n (%)"}, {"measurement": "TEAE: Headache", "setting": "[4]; 20 mg, n=25", "value": "5 (20.0) n (%)"}, {"measurement": "TEAE: Medical device site reaction", "setting": "[4]; 20 mg, n=25", "value": "2 (8.0) n (%)"}, {"measurement": "TEAE: Nervous system disorders", "setting": "[4]; 20 mg, n=25", "value": "9 (36.0) n (%)"}, {"measurement": "TEAE: Skin and subcutaneous tissue disorders", "setting": "[4]; 20 mg, n=25", "value": "0 n (%)"}, {"measurement": "Any TEAE", "setting": "[4]; 50 mg, n=16", "value": "6 (37.5) n (%)"}, {"measurement": "Drug-related TEAE", "setting": "[4]; 50 mg, n=16", "value": "4 (25.0) n (%)"}, {"measurement": "Number of TEAEs", "setting": "[4]; 50 mg, n=16", "value": 12}, {"measurement": "Number of drug-related TEAEs", "setting": "[4]; 50 mg, n=16", "value": 6}, {"measurement": "TEAE: Constipation", "setting": "[4]; 50 mg, n=16", "value": "2 (12.5) n (%)"}, {"measurement": "TEAE: Gastrointestinal disorders", "setting": "[4]; 50 mg, n=16", "value": "2 (12.5) n (%)"}, {"measurement": "TEAE: General disorders and administration site conditions", "setting": "[4]; 50 mg, n=16", "value": "1 (6.3) n (%)"}, {"measurement": "TEAE: Headache", "setting": "[4]; 50 mg, n=16", "value": "3 (18.8) n (%)"}, {"measurement": "TEAE: Medical device site reaction", "setting": "[4]; 50 mg, n=16", "value": "1 (6.3) n (%)"}, {"measurement": "TEAE: Nervous system disorders", "setting": "[4]; 50 mg, n=16", "value": "3 (18.8) n (%)"}, {"measurement": "TEAE: Skin and subcutaneous tissue disorders", "setting": "[4]; 50 mg, n=16", "value": "2 (12.5) n (%)"}, {"measurement": "Any TEAE", "setting": "[4]; ASP3662 total (10-50 mg), n=49", "value": "23 (46.9) n (%)"}, {"measurement": "Drug-related TEAE", "setting": "[4]; ASP3662 total (10-50 mg), n=49", "value": "15 (30.6) n (%)"}, {"measurement": "Number of TEAEs", "setting": "[4]; ASP3662 total (10-50 mg), n=49", "value": 36}, {"measurement": "Number of drug-related TEAEs", "setting": "[4]; ASP3662 total (10-50 mg), n=49", "value": 20}, {"measurement": "TEAE: Constipation", "setting": "[4]; ASP3662 total (10-50 mg), n=49", "value": "3 (6.1) n (%)"}, {"measurement": "TEAE: Gastrointestinal disorders", "setting": "[4]; ASP3662 total (10-50 mg), n=49", "value": "3 (6.1) n (%)"}, {"measurement": "TEAE: General disorders and administration site conditions", "setting": "[4]; ASP3662 total (10-50 mg), n=49", "value": "4 (8.2) n (%)"}, {"measurement": "TEAE: Headache", "setting": "[4]; ASP3662 total (10-50 mg), n=49", "value": "8 (16.3) n (%)"}, {"measurement": "TEAE: Medical device site reaction", "setting": "[4]; ASP3662 total (10-50 mg), n=49", "value": "3 (6.1) n (%)"}, {"measurement": "TEAE: Nervous system disorders", "setting": "[4]; ASP3662 total (10-50 mg), n=49", "value": "12 (24.5) n (%)"}, {"measurement": "TEAE: Skin and subcutaneous tissue disorders", "setting": "[4]; ASP3662 total (10-50 mg), n=49", "value": "3 (6.1) n (%)"}, {"measurement": "deaths, TEAEs leading to discontinuation, serious or drug-related TEAEs", "setting": "[4]; both SAD and MAD studies", "value": "No deaths, TEAEs leading to discontinuation, serious TEAEs"}, {"measurement": "potentially clinically significant orthostatic pulse rate measurements", "setting": "[4]; elderly subjects who received ASP3662", "value": 44.4, "unit": "%"}, {"measurement": "overall safety and tolerability", "setting": "[4]; multiple oral doses up to 50 mg for 14 days", "value": "safe and well tolerated"}, {"measurement": "clinically relevant finding (vital signs)", "setting": "[5]; after a single dose of 6 mg", "value": "clinically significant orthostatic hypotension"}, {"measurement": "overall safety and tolerability", "setting": "[5]; single oral doses up to 60 mg", "value": "safe and well tolerated"}, {"measurement": "inhibition of 11β‐HSD2", "setting": "11β‐HSD2 [6]", "value": "no inhibition"}, {"measurement": "effects on ACTH, DHEA‐s and 24‐hour total urine glucocorticoids", "setting": "[7]; MAD part 2, low dose", "value": "activation of the HPA axis"}, {"measurement": "effect on urine cortisol levels", "setting": "[7]; despite full 11β‐HSD1 inhibition, part 2 low dose", "value": "no significant effects"}]}]}
